Results on 48 sequences are retold here after the EternaBench riboswitch data.

For the data set, the system named is MS2 coat protein. The data set is described as follows: apparent Kd, MS2 coat protein; higher = weaker binding; RNA-MaP array; FMN 200 µM where present. The essentials:
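On Illumina sequencing-chip clusters, designs were transcribed by stalled E. coli RNA polymerase and titrated with SNAP-549-labelled MS2 coat protein (0.7 or 1.5 nM, doubling to 3 µM), without and then with constant ligand, in 100 mM Tris-HCl pH 7.5, 80 mM KCl, 4 mM MgCl2, BSA, DTT, yeast tRNA and Tween-20. Apparent Kd is the median of filtered per-cluster curve fits to green signal normalised to red-channel RNA signal and control-cluster median Fmax.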

Setting [1] is: designed as: OFF switch for flavin mononucleotide, no ligand.
Where [2] appears, read: ligand present: flavin mononucleotide, designed as: OFF switch for flavin mononucleotide.
Setting [3] is: designed as: ON switch for flavin mononucleotide, no ligand.
[4] abbreviates: ligand present: flavin mononucleotide, designed as: ON switch for flavin mononucleotide.

As usually defined, the apparent Kd is the concentration giving half-maximal binding under the conditions of the assay. For “GUGUACUGAGGAUAUACAUGAGGAUCACCCAUGUGAAUAAGAUAGAAUAAGAUAAAGUGUAGAAGGCAGAGUGU”, the “apparent Kd” value under setting [1] was 40.8 nM and the “apparent Kd” value under setting [2] amounted to 35.4 nM.

Take “AAGGCCUAUUCCAGGACUAUCGUACUAGAAGGGUGACUUGACAUGAGGAUCACCCAUGUACGAGCACAGGAUAUAGAUGAAAGG”: the “apparent Kd” value reads like this: under setting [3], 42.7 nM; under setting [4], 20.2 nM.

“GUGUAGAUAUCAGGAUAUCUAUUUCCUACAUGAGGAUCACCCAUGUAGAUGAUCACCCAUGUAAAGGAGAAGGGAUGUCUAUAC”: the “apparent Kd” value by setting is: under setting [3], 163 nM; under setting [4], 138 nM.

Consider “UUUGCAUUCCGAGGAUAUUCAUAUAAUAAAUAAACAUGAGGAUCACCCAUGUGGCGAAAGCCUAGGGAGAAGGCGGUAUGCUUU”, for which the “apparent Kd” value is, setting by setting: under setting [3], 155 nM; under setting [4], 26.8 nM.

For “AUACAUGAGGAUCACCCAUGUUACAUGGUCUUGAUAUUACGUAGAAGGAUGAUAUUAUUAUUAGCAUAGGAUAUACAAUUUGUA”, the “apparent Kd” value under setting [1] is 57.5 nM and the “apparent Kd” value under setting [2] came to 44 nM.

Take “UUAUUAUAUGUAGGAUAUGCAUAUUACUAUUGUGCAGAAGGACAUGAGGAUCACCCAUGUAUAUUAUUAUUAUAUAUUAUAUAU”: the “apparent Kd” value amounted to 15.8 nM under setting [1] and 15.7 nM under setting [2].

As to “UAUAUAUAGGCAGGAUAUACAUGAAUAUAUAUAAUAUAAUAUGAUGUAACAUGAGGAUCACCCAUGUAGAAGGGCCAAUAUAUA”, the “apparent Kd” value reads like this: under setting [1], 32.6 nM; under setting [2], 64.9 nM.

With “AAGCGACAUGAGGAUCACCCAUGUAGCAGGGUCAGAGGAUAUUUGAGCUUGGUGAGGGUUAAAGAAGGUUGAAAUC”, the “apparent Kd” value is 25.2 nM under setting [3] and 33.1 nM under setting [4].

“GUAGGGAUUACAUGAGGAUCACCCAUGUCAGAACGGGUAAUCAGAAGGUAUUAUUAGGGAGAGGGUAAGGAUAUGAUUUUUUAU”: the “apparent Kd” value is, setting by setting: under setting [3], 433 nM; under setting [4], 344 nM.

As for “AUACGUGAGAAGGAUAUCACUCGCCAAAGGCGUUGAGAAGGUUUCACAUGAGGAUCACCCAUGUGCUCUUCUAG”, the “apparent Kd” value turned out to be 27.7 nM under setting [1] and 61.5 nM under setting [2].

For “CAGCUGAAAGUCAGGAUAUCUAGAGCGAUAGCUCUAGAGAAGGGACAUGAGGAUCACCCAUGUCACUCCAGCUG”, the “apparent Kd” value runs as follows: under setting [1], 17.1 nM; under setting [2], 20.4 nM.

For “UUUUAACAUGAGGAUCACCCAUGUGAGGAUAUCGAAAUUUAUAUUAAUAUUUUUAAAUCGAGAAGGCACAUUUU”, the “apparent Kd” value is 121 nM under setting [1] and 109 nM under setting [2].

“CCUUUUGUAUAAGGAUAUGUAACAAGGCGUAGGUGGGUAGGACUUGCGCUUACAGAAGGUAUACAUGAGGAUCACCCAUGUCGA”: the “apparent Kd” value was found to be 32.4 nM under setting [1] and 240 nM under setting [2].

“GAUUGAGAGCAGGAUAUCUUAGAAAUGUAUUAAAGAGAAGGGCUCACAUGAGGAUCACCCAUGUGGUCCUAGAU”: the “apparent Kd” value under setting [1] was determined as 20.2 nM and the “apparent Kd” value under setting [2] is 175 nM.

On to “UAGCAGUGCGGGUAGGAUAUGUAGGGUGGUACAUGAGGAUCACCCAUGUAUCCACCCUUCGACCGGCAGAAGGGCCUGUCACUGC”, for which the “apparent Kd” value runs as follows: under setting [3], 22 nM; under setting [4], 22.6 nM.

Turning to “AAUUGAAACGUAGGAUAUCGCUAUAAAUUAAUUCGAGAAGGACGUACAUGAGGAUCACCCAUGUUAAAUGGUGUAGUUUAGUUG”, the “apparent Kd” value under setting [1] came out at 108 nM and the “apparent Kd” value under setting [2] was found to be 270 nM.

On to “AAUCUGUCGGUAGGAUAUCAGUUAGGAGAGCCGACAUGAGGAUCACCCAUGUACAGAAUCAAGGGUGAGAAGGACCGGGUAGUA”, for which the “apparent Kd” value is, setting by setting: under setting [3], 114 nM; under setting [4], 111 nM.

Turning to “CCUAGUUGGUAAGGAUAUCCUACACUAUUCUGACCCGUGCAAGCUACAUGAGGAUCACCCAUGUGGGAGAAGGUGCGUCAACGC”, the “apparent Kd” value was determined as 13.8 nM under setting [1] and 15.2 nM under setting [2].

Regarding “UAUUAAUACGAAGGAUAUGGUUACAUGAGGAUCACCCAUGUAUGUAUAUUGAUCUAGAUUUUUAACCAGAAGGUCGUGAGUAAA”, the “apparent Kd” value under setting [1] was 34.9 nM and the “apparent Kd” value under setting [2] is 59 nM.

As for “AUAAAUAAGCAAGGAUAUUGUUUAAAUAAAUAACAAGAAGGUGCAGUUAAUUUCUCAAAACAUGAGGAUCACCCAUGUAUUUAA”, the “apparent Kd” value by setting is: under setting [3], 42.4 nM; under setting [4], 21.8 nM.

As to “UGCACCAACGAGAAGGCACAGAUCCAGCUCUUGACAUGAGGAUCACCCAUGUGAGGAUAUCGUAGGUGCGCAUUGGGACAAUCU”, the “apparent Kd” value amounted to 11.9 nM under setting [1] and 103 nM under setting [2].

For “UCAUAUAUACAAGGAUAUCAAUGAUUUAUAGAUCCUACAUGAGGAUCACCCAUGUUUUUAUAUUUUGAGAAGGUGUAGUGUCUU”, the “apparent Kd” value under setting [3] stood at 214 nM and the “apparent Kd” value under setting [4] turned out to be 333 nM.

As for “AACAUACUGUACAUGAGGAUCACCCAUGUUCGGGCACUGUACAGAAGGCACGGGCAAAUGCGAGGUGAGGAUAUGUAGUUAGUG”, the “apparent Kd” value came out at 122 nM under setting [3] and 49.8 nM under setting [4].

“GCUAGUAUUGCAGGAUAUUGAGAAUAAUUAUUACAAGAAGGGCAUAACAUGAGGAUCACCCAUGUUUUCCUUAAUGAUACUAGC”: the “apparent Kd” value came out at 5.33 nM under setting [1] and 5.59 nM under setting [2].

Turning to “CUUAAGGCAGGAUAUGCUUUUUGUGACAUGAGGAUCACCCAUGUGAUGCAGUUUGGGUUUGCAGAAGGGCCUGAGU”, the “apparent Kd” value runs as follows: under setting [1], 111 nM; under setting [2], 61.1 nM.

In the case of “UCCUGAUCGAGAGGUAGGAGUGGUAGAAGGCGACCGGUGCCAGAUGACAUGAGGAUCACCCAUGUCGAGGAUAUACCACUGAAU”, the “apparent Kd” value by setting is: under setting [1], 7.04 nM; under setting [2], 12.1 nM.

Take “CGUGUUCCACAGAAGGCAUGGGACACAUGAGGAUCACCCAUGUCACUGAUGAGGAUAUGUAAAAGGAGCGAGGUGCAAGAAUAG”: the “apparent Kd” value is, setting by setting: under setting [3], 158 nM; under setting [4], 23.7 nM.

As to “AUUAUUAUAUUAUACAUGAGGAUCACCCAUGUUAUAAGUCAUGAGGAUAUGGUAUUGUAGUUAUUCCAGAAGGCAUUUAACUUA”, the “apparent Kd” value runs as follows: under setting [3], 11.4 nM; under setting [4], 7.05 nM.

In the case of “GCUGCCGAUGCAGGAUAUCAGCACGUGUAGUGCUGAGAAGGGCACAUGAGGAUCACCCAUGUGAUCAAUUAAUAUCCGUGCAGC”, the “apparent Kd” value is, setting by setting: under setting [1], 5.89 nM; under setting [2], 7.78 nM.

“GUAUCUUACCGAGGAUAUUUACGAUUAGUGUAGACAUGAGGAUCACCCAUGUGGCGUUAGUCACGGGAGAAGGCGGUUUGAUAC”: the “apparent Kd” value is, setting by setting: under setting [3], 92.2 nM; under setting [4], 20.5 nM.

For the sequence “ACGAGUACAGGAUAUACAUGAGGAUCACCCAUGUGAGAAUUAAGUGGCGUACCACAAAGUAGAAGGGUACUCGA”, the “apparent Kd” value reads like this: under setting [1], 40.3 nM; under setting [2], 236 nM.

With “ACAUUGCGAGGAUAUACAUGAGGAUCACCCAUGUGGUAGCAGAUACGGUAGGGCUAGUGUAGAAGGUGUCAUGG”, the “apparent Kd” value was determined as 112 nM under setting [1] and 96.3 nM under setting [2].

For “CUUUAGCUAGGAUAUACAUGAGGAUCACCCAUGUUAGCGGCCAAUUGGACCGCGGGUUGUAGAAGGAGCAUUAA”, the “apparent Kd” value under setting [1] came to 37.5 nM and the “apparent Kd” value under setting [2] was 50.3 nM.

In the case of “UAGUAUUAGCGAGGAUAUCGUAUGUUCAAUUUUUUAUAUUGUUUACAUGAGGAUCACCCAUGUUACGAGAAGGCGCAUGGGAUU”, the “apparent Kd” value was 466 nM under setting [3] and 85.8 nM under setting [4].

As for “UUUUUAUAAGAGAAGGAGGACUUCAUGAGGAUCACCCAUGUGUUAGUACUUAGGAUAUUUAAUAACAUGAGGAUCACCCAUGUC”, the “apparent Kd” value was found to be 49.4 nM under setting [3] and 49.2 nM under setting [4].

Consider “GUGAAACAUGAGGAUCACCCAUGUCAGGAUAUGAUACUAUGUACUUCGGUACAUAGUAUCAGAAGGGACAGUGA”, for which the “apparent Kd” value is, setting by setting: under setting [1], 77.9 nM; under setting [2], 101 nM.

With “CCGCUGUCAGGAUAUCGUGCAUACAACGAAAGUUCUAUGUGCGAGAAGGGACAUGAGGAUCACCCAUGUUUCCG”, the “apparent Kd” value was 16.6 nM under setting [1] and 25.8 nM under setting [2].

On to “UAAAAGACUAGCAAAUAAGUUCCACAUGAGGAUCACCCAUGUCAGGAUAUGAGCAGCAAAGCUGCUCAGAAGGGACAGCUAGUC”, for which the “apparent Kd” value reads like this: under setting [1], 5.53 nM; under setting [2], 6.99 nM.

As to “AAUUAUUAUUGAGGAUAUCGUAUUGAAACAAUACGAGAAGGCGGAAUAAACAUGAGGAUCACCCAUGUGAGCCUGAUGCUUGUG”, the “apparent Kd” value was 17 nM under setting [1] and 18.7 nM under setting [2].

As to “AGCAUGUAAGGAUAUGCAAGUGGUAUGGAUCGUACCAGAAAGCAGAAGGUACAUGAGGAUCACCCAUGUGCUCC”, the “apparent Kd” value is, setting by setting: under setting [1], 29.2 nM; under setting [2], 67.5 nM.

Turning to “UCGCUGCGAGGAUAUACAUGAGGAUCACCCAUGUACGGGUCCGGGUCUUUGUCUAUUGGUAGAAGGCGCAGUGA”, the “apparent Kd” value amounted to 55.7 nM under setting [1] and 175 nM under setting [2].

Consider “GACUGAUUGUAGAAGGUACUUAAUACUCAUGUAACAUGAGGAUCACCCAUGUAUCACCCAUAUUGUAAGGAUAUACAUAUCUCA”, for which the “apparent Kd” value was 337 nM under setting [3] and 167 nM under setting [4].

Turning to “GCGUAAUAGGUGUAGCUAGUCGUGCAAGAAGGGUGGUGAACAUGAGGAUCACCCAUGUGGUCAGUACAGGAUAUUGCUAUACGA”, the “apparent Kd” value reads like this: under setting [3], 561 nM; under setting [4], 162 nM.

As to “ACCCAGUUUUGCACUACAUGAGGAUCACCCAUGUGAGCGAGCAGAAGGACGAUGGGUGGAAAAUCGUAGGAUAUGCACUGGGUA”, the “apparent Kd” value runs as follows: under setting [3], 47.2 nM; under setting [4], 12.6 nM.

Take “CACUCACAUGAGGAUCACCCAUGUCCUAGCAGGUCAGGAUAUAGCUCGGAUGCGUUGAGUCUAGAAGGGACACGUU”: the “apparent Kd” value was determined as 96.7 nM under setting [3] and 62.5 nM under setting [4].

In the case of “ACAAGUUUGUAGAAGGACGACUAAUUUGUAUUCGUAGGAUAUACUAUUUACAUGAGGAUCACCCAUGUUUUUAUGGAACAAUGU”, the “apparent Kd” value came to 11.9 nM under setting [1] and 16.2 nM under setting [2].

Regarding “CACAAGUAUAACGAUUUCAAGGCACAGGAUAUGAGUGUGCACAUGAGGAUCACCCAUGUUAUAACUUAGAAGGGUGACCAUCGC”, the “apparent Kd” value runs as follows: under setting [3], 402 nM; under setting [4], 433 nM.

For the sequence “UGAUCUUUUGUUAGGAUAUGCUGUUUUUUUUUACAGCAGAAGGGACAUGAGGAUCACCCAUGUCUUGUCAUAAA”, the “apparent Kd” value under setting [1] was determined as 11.3 nM and the “apparent Kd” value under setting [2] came to 18.6 nM.
